According to ChEMBL document CHEMBL1154898, “Hepatoprotective constituents from the roots and stems of Erycibe hainanesis” (J Nat Prod, 2010):
Activity calls are given as the source filed them. No cut-off for these calls is given here.

tested on: not listed separately; assay: Cytotoxicity against rat WB-F344 cells assessed as cell survival rate after 1 hr at 100 uM by MTT assay; assay type: cell-based; details: read-out: Survival
Procedure, shortened: (§1)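 WB-F344 rat hepatic epithelial stem-like cells were seeded at 1 × 10⁴ cells/well in DMEM with 3% FCS, penicillin and streptomycin, and precultured 24 h at 37 °C in 5% CO₂. Test sample was added in fresh medium for 1 h, then 40 mM D-galactosamine for 24 h; parallel wells without D-galactosamine gave cytotoxicity. MTT (0.5 mg/mL) was added for 3.5 h, formazan dissolved in DMSO and read at 492 nm. Survival is % of normal, mean ± SD, n = 3.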

Structure (SMILES) | viability at 1 h, 100 µM
COc1cc(C(=O)OC[C@@]2(O)CO[C@@H](OC[C@H]3O[C@@H](Oc4c(OC)cc5ccc(=O)oc5c4OC)[C@H](O)[C@@H](O)[C@@H]3O)[C@@H]2O)cc(OC)c1O [ERYCIBOSIDE F] | 44%
COC(=O)c1cc(OC)c2c(c1-c1c(CO)cc(OC)c3c1OCO3)OCO2 [BICYCLOL] | 38%
COc1cc(C(=O)O[C@H]2C[C@](O)(C(=O)O)C[C@H](O)[C@H]2OC(=O)/C=C/c2ccc(O)c(O)c2)cc(OC)c1O | 61%

tested on: not listed separately; assay: Cytotoxicity against rat WB-F344 cells assessed as cell survival rate after 1 hr at 10 uM by MTT assay; assay type: cell-based; details: read-out: Survival; procedure, shortened: as §1

Structure (SMILES) | viability at 1 h, 10 µM
COc1cc2ccc(=O)oc2cc1O[C@@H]1O[C@H](CO[C@@H]2OC[C@](O)(CO)[C@H]2OC(=O)c2cc(OC)c(O)c(OC)c2)[C@@H](O)[C@H](O)[C@H]1O [ERYCIBOSIDE B] | 47%

tested on: WB-F344; assay: Hepatoprotective activity in rat WB-F344 cells assessed as inhibition of D-galactosamine-induced cytotoxicity at 100 uM after 1 hrs by MTT assay relative to control treated before D-galactosamine challenge; details: not given

Structure (SMILES) | Activity
COc1cc(C(=O)O[C@H]2C[C@](O)(C(=O)O)C[C@H](OC(=O)/C=C/c3ccc(O)c(O)c3)[C@H]2O)cc(OC)c1O | inactive
COc1cc(C(=O)OC[C@@]2(O)CO[C@@H](OC[C@H]3O[C@@H](Oc4cc(OC)c(OC)c(OC)c4)[C@H](O)[C@@H](O)[C@@H]3O)[C@@H]2O)cc(OC)c1O | inactive
COc1cc2cc(Oc3cc4oc(=O)ccc4cc3OC)c(=O)oc2cc1O | Active
COc1cc(C(=O)OC[C@@]2(O)CO[C@@H](OC[C@H]3O[C@@H](OCCc4ccc(O)cc4)[C@H](O)[C@@H](O)[C@@H]3O)[C@@H]2O)cc(OC)c1O | inactive
O=C(/C=C/c1ccc(O)c(O)c1)O[C@@H]1C[C@](O)(C(=O)O)C[C@@H](O)[C@H]1O | inactive
O=C(O)c1ccc(O)c(O)c1 | inactive
COc1cc(C(=O)OC[C@@]2(O)CO[C@@H](OC[C@H]3O[C@@H](Oc4cc5oc(=O)ccc5cc4OC)[C@H](O)[C@@H](O)[C@@H]3O)[C@@H]2O)ccc1O | inactive
COc1cc(C(=O)OC[C@@]2(O)CO[C@@H](OC[C@H]3O[C@@H](OC(C)C)[C@H](O)[C@@H](O)[C@@H]3O)[C@@H]2O)cc(OC)c1O | inactive
COc1cc2ccc(=O)oc2cc1O[C@@H]1O[C@H](CO[C@@H]2OC[C@](O)(COC(=O)c3cc(OC)c(O)c(OC)c3)[C@H]2O)[C@@H](O)[C@H](O)[C@H]1O | inactive
CCOC(=O)[C@]1(O)C[C@@H](O)[C@@H](OC(=O)/C=C/c2ccc(O)c(O)c2)[C@H](OC(=O)/C=C/c2ccc(O)c(O)c2)C1 | inactive
COc1cc(C(=O)O[C@@H]2[C@@H](OC(=O)/C=C/c3ccc(O)c(O)c3)C[C@@](O)(C(=O)O)C[C@@H]2O)cc(OC)c1O | inactive
COc1cc2ccc(=O)oc2cc1O[C@@H]1O[C@H](CO)[C@@H](O)[C@H](O)[C@H]1O[C@@H]1OC[C@](O)(COC(=O)c2cc(OC)c(O)c(OC)c2)[C@H]1O | inactive
CCCCOC(=O)[C@]1(O)C[C@@H](O)[C@@H](O)[C@H](OC(=O)/C=C/c2ccc(O)c(O)c2)C1 | inactive
COC(=O)[C@]1(O)C[C@@H](O)[C@@H](O)[C@H](OC(=O)/C=C/c2ccc(O)c(O)c2)C1 | inactive
O=C(/C=C/c1ccc(O)cc1)NCCc1ccc(O)cc1 | inactive
COc1cc(C(=O)O)ccc1O | inactive
CCOC(=O)[C@]1(O)C[C@@H](O)[C@@H](O)[C@H](OC(=O)/C=C/c2ccc(O)c(O)c2)C1 | inactive
O=C(O)/C=C/c1ccc(O)c(O)c1 | inactive
COc1cc(/C=C/C(=O)NCCc2ccc(O)cc2)ccc1O | inactive

tested on: WB-F344; assay: (§2) Hepatoprotective activity in rat WB-F344 cells assessed as inhibition of D-galactosamine-induced cytotoxicity at 10 uM after 1 hrs by MTT assay relative to control treated before D-galactosamine challenge; assay type: functional; details: not given
Procedure, shortened: (§3)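 WB-F344 rat hepatic epithelial stem-like cells, 1 × 10⁴ per well in DMEM with 3% fetal calf serum and penicillin/streptomycin, precultured 24 h at 37 °C in 5% CO₂. Test samples were added in fresh medium for 1 h, then cells were exposed to 40 mM D-galactosamine for 24 h. Readout was MTT 0.5 mg/mL for 3.5 h, formazan dissolved in DMSO, OD at 492 nm. Inhibition (%) = (OD sample − OD control)/(OD normal − OD control) × 100. Values are mean ± SD, n = 3.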

Structure (SMILES) | Activity
COc1cc(C(=O)OC[C@@]2(O)CO[C@@H](O[C@H]3[C@H](Oc4cc5oc(=O)ccc5cc4OC)O[C@H](CO)[C@@H](O)[C@@H]3O)[C@@H]2O)ccc1O | inactive
COC(=O)[C@@]1(O)C[C@@H](OC(=O)/C=C/c2ccc(O)c(O)c2)[C@H](O)[C@H](OC(=O)c2cc(OC)c(O)c(OC)c2)C1 | inactive
COc1cc2cc(-c3cc4cc(OC)c(O)cc4oc3=O)c(=O)oc2cc1O | inactive

tested on: not listed separately; assay: as §2; assay type: functional; details: WB-F344, 1 h; procedure, shortened: as §3

Structure (SMILES) | inhibition at 10 µM
COc1cc(C(=O)OC[C@@]2(O)CO[C@@H](OC[C@H]3O[C@@H](Oc4c(OC)cc5ccc(=O)oc5c4OC)[C@H](O)[C@@H](O)[C@@H]3O)[C@@H]2O)cc(OC)c1O [ERYCIBOSIDE F] | 15.5%
COC(=O)c1cc(OC)c2c(c1-c1c(CO)cc(OC)c3c1OCO3)OCO2 [BICYCLOL] | 11.2%
COc1cc(C(=O)O[C@H]2C[C@](O)(C(=O)O)C[C@H](O)[C@H]2OC(=O)/C=C/c2ccc(O)c(O)c2)cc(OC)c1O | 42.2%
